Laboratory results taken from ChEMBL document CHEMBL4422612, “Small Molecule Inhibitor that Stabilizes the Autoinhibited Conformation of the Oncogenic Tyrosine Phosphatase SHP2” (J Med Chem, 2019).
Calls of active or inactive are those of the source. The rule behind the calls is not given here.

What follows are molecules tested against T1, Tyrosine-protein phosphatase non-receptor type 11 (Homo sapiens) (UniProt Q06124) (assay: Inhibition of wild type recombinant human SHP2 at 50 uM using H-Glu-Phe-pTyr-Ala-Glu-Val-Gly-Arg-Ser-Pro-Pro-Asp-Pro-Ala-Lys as substrate preincubated for 30 mins followed by substrate addition and measured after 30 mins by Malachite Green-reagent based assay).
T1 sequence (whole entry): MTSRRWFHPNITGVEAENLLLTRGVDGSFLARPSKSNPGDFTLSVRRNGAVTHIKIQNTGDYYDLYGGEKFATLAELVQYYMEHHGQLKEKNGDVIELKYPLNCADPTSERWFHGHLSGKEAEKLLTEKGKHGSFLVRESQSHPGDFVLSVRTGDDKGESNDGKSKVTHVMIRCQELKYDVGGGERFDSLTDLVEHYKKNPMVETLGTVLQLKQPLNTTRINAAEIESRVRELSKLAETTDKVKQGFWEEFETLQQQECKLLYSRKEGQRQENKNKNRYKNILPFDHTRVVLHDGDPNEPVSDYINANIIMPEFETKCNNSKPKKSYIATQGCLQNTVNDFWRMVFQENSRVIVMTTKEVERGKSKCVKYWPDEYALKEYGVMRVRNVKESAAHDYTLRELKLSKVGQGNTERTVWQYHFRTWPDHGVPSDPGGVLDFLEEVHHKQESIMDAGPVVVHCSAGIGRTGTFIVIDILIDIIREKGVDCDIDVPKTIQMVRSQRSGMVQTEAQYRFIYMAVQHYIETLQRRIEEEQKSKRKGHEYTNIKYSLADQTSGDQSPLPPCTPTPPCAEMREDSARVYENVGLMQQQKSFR
In short: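 Full-length SHP2 or SHP1 (0.1 µg) preincubated with compound 30 min at room temperature in 25 mM Tris-HCl pH 7.4, 50 mM NaCl, 5 mM DTT, 2.5 mM EDTA. Phospho-peptide substrate added to 50 µM final; 30 min at 30 °C. Released phosphate read by Malachite Green at OD620. IC50 from six concentrations; three experiments.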

Question: For `C=CCOc1cc(O)c(C(=O)/C=C/c2ccc(Cl)cc2Cl)cc1CN1CCC(O)CC1`, which inhibition is on record?
Answer: Active

Question: With `C=CCOc1cc(O)c(C(=O)/C=C/c2ccc(Cl)cc2Cl)cc1CN1CCCCC1` as the molecule, how does the inhibition read?
Answer: Active

Question: How did the inhibition turn out when `CCOc1cc(O)c(C(=O)/C=C/c2ccc(Cl)cc2Cl)cc1CN1C[C@@H](O)C[C@@H]1C(C)=O` was run?
Answer: Active

Question: For `CCOc1cc(O)c(C(=O)/C=C/c2ccc(Cl)cc2Cl)cc1CN1CCNCC1C` (centres undefined), which inhibition is on record?
Answer: Active

Question: With `CCOc1cc(O)c(C(=O)/C=C/c2ccc(Cl)cc2Cl)cc1CN(CC)CC` as the molecule, how does the inhibition read?
Answer: Active

Question: Which inhibition does the source give for `CCOc1cc(O)c(C(=O)/C=C/c2ccc(Cl)cc2Cl)cc1CN1CCC(O)CC1` here?
Answer: Active

Question: With `CCOc1cc(O)c(C(=O)/C=C/c2ccc(OC)cc2)cc1CN1CCCCC1` as the molecule, how does the inhibition read?
Answer: Active

Question: For `CCOc1cc(O)c(C(=O)/C=C/c2ccc(Cl)cc2Cl)cc1CN1CCCCC1`, which inhibition is on record?
Answer: Active

Question: `CCOc1cc(O)c(C(=O)/C=C/c2ccc(Cl)cc2)cc1CN1CCCC1` was tested. Which inhibition did it give?
Answer: Active
